ChEMBL document CHEMBL2203201, “Synthesis and antimalarial evaluation of a screening library based on a tetrahydroanthraquinone natural product scaffold” (Bioorg Med Chem, 2012)
Values after ≈ are worked out from the molar mass of the structure shown.

Key:
[1] = system: Plasmodium falciparum; assay: Antimalarial activity against chloroquine-sensitive ring stage plasmodium falciparum 3D7 infected in erythrocytes assessed as [3H]hypoxanthine incorporation after 48 hrs by liquid scintillation counting; format: functional, organism-based
Method in brief: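 P. falciparum 3D7-infected type O+ erythrocytes (0.5% parasitemia, 2.5% hematocrit) incubated with serial dilutions for 48 h under standard culture conditions. 0.5 μCi 3H-hypoxanthine then added and culture continued a further 24 h. Incorporation counted by liquid scintillation against 0.5% DMSO controls. IC50 by linear interpolation of inhibition curves. Mean of three independent experiments, each in triplicate, ±SD.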

[2] = Selectivity index, ratio of IC50 for human NFF cells to IC50 for chloroquine-sensitive ring stage plasmodium falciparum 3D7
[3] = system: NFF; assay: Cytotoxicity against human NFF cells after 3 days by sulforhodamine B assay; format: cell-based; conditions: 72 h
Method in brief: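 Neonatal foreskin fibroblasts grown in RPMI 1640 with 10% FCS and 1% streptomycin at 37 °C, 5% CO2, kept in log phase. Seeded at 3000/well and grown 24 h before treatment. Compounds diluted from DMSO into medium (≤1% DMSO); controls got matching DMSO. After 3 days, PBS wash, fixation in methylated spirits, total protein by sulforhodamine B. Triplicate, three independent experiments.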

[4] = system: Plasmodium falciparum; assay: Antimalarial activity against chloroquine-resistant ring stage plasmodium falciparum Dd2 infected in erythrocytes assessed as [3H]hypoxanthine incorporation after 48 hrs by liquid scintillation counting; format: functional, organism-based
Method in brief: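 Infected erythrocytes at 0.5% parasitemia and 2.5% hematocrit were plated into serial dilutions of test compound or chloroquine control. After 48 h under standard culture conditions, 0.5 μCi 3H-hypoxanthine was added per well and incubation continued 24 h. Cells were harvested onto filter mats and counted by scintillation. Inhibition was set against 0.5% DMSO controls, and IC50 was obtained by linear interpolation. Mean ± SD of three independent triplicate experiments.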

[5] = system: Staphylococcus aureus; assay: Antibacterial activity against Staphylococcus aureus; format: functional, organism-based
[6] = system: Pseudomonas aeruginosa; assay: Antibacterial activity against Pseudomonas aeruginosa; format: functional, organism-based

IC50 [1] [µM]	Structure (SMILES)	Ratio IC50 [2]	IC50 [3] [µM]	IC50 [4] [µM]	IC50 [5] [µg/mL]	IC50 [6] [µg/mL]
15.8	C[C@]1(O)Cc2c(O)c3c(c(O)c2[C@@H](O)C1)C(=O)C=C(NCCN1CCOCC1)C3=O	3.9	62			
4.3	CCCNC1=CC(=O)c2c(O)c3c(c(O)c2C1=O)C[C@](C)(O)C[C@@H]3O	18.3	78.8			
	CCN(CC)CCCC(C)Nc1ccnc2cc(Cl)ccc12 (stereo unspecified) [CHLOROQUINE]		37.3			
6.3	C[C@]1(O)Cc2c(O)c3c(c(O)c2[C@@H](O)C1)C(=O)C=C(NCCN1CCCC1)C3=O	2.5	15.9			
10.3	COCCNC1=CC(=O)c2c(O)c3c(c(O)c2C1=O)C[C@](C)(O)C[C@@H]3O	8.2	84.3			
6.9	CNC1=CC(=O)c2c(O)c3c(c(O)c2C1=O)C[C@](C)(O)C[C@@H]3O	8.6	59.1			
16.5	C[C@]1(O)Cc2c(O)c3c(c(O)c2[C@@H](O)C1)C(=O)C=C(NCCCN)C3=O	5.4	89.8			
4.2	C[C@]1(O)Cc2c(O)c3c(c(O)c2[C@@H](O)C1)C(=O)C=C(NCCc1ccc(Cl)cc1)C3=O	15.7	66			
6.7	CC(C)(C)OC(=O)NCCCNC1=CC(=O)c2c(O)c3c(c(O)c2C1=O)C[C@](C)(O)C[C@@H]3O	5.4	36.5			
2.4	C[C@]1(O)Cc2c(O)c3c(c(O)c2[C@@H](O)C1)C(=O)C=C(NCCc1ccc(O)cc1)C3=O	9.7	23.3			
7.4	C[C@]1(O)Cc2c(O)c3c(c(O)c2[C@@H](O)C1)C(=O)C=C(NCc1ccccc1)C3=O	1.4	10.7			
3.8	C[C@]1(O)Cc2c(O)c3c(c(O)c2[C@@H](O)C1)C(=O)C=C(NCCc1ccccc1)C3=O	0.9	3.5			

Structure (SMILES)	IC50 [1] [µM]	Ratio IC50 [2]	IC50 [3] [µM]	IC50 [4] [µM]	IC50 [5] [µg/mL]	IC50 [6] [µg/mL]
COC1=CC(=O)c2c(O)c3c(c(O)c2C1=O)C[C@](C)(O)C[C@@H]3O	1.9	8.2	15.6	2.2	3 (≈ 9.37 µM)	> 50
COC1=CC(=O)c2c(O)c3c(c(O)c2C1=O)C[C@@](C)(O)C[C@@H]3O	4.7	9.3	43.7	11.1		
COc1cc(O)c2c(c1O)C(=O)c1cc(C)ccc1C2=O [AUSTROCORTIRUBIN]	> 50		76	> 50		
COC1=CC(=O)c2c(O)c3c(c(O)c2C1=O)C[C@](C)(O)CC3	4.5	12.1	54.6	5.2		
